Source: ChEMBL document CHEMBL5649170, “Sustained microglial depletion with CSF1R inhibitor impairs parenchymal plaque development in an Alzheimer's disease model” (Nat Commun, 2019)
Calls of active or inactive are those of the source. The rule behind the calls is not given here.

Columns and labels:
Mus musculus [1] = test: Antialzheimer activity in 5XFAD mouse assessed as average plaque volume in […] cortex at 75 ppm administered as rodent chow starting from 1.5 months and measured after 5 months by immunolabeling based confocal microscopic analysis (reference value: 789.31 to 1314.37 microm3); assay type: functional; conditions: route po, time 3.5 months, 2555 h
How it was run: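 5xFAD mice fed PLX3397 at 75 ppm in AIN-76A chow from 1.5 to 5 months of age; retrosplenial and somatosensory cortex sections stained with Thio-S and immunolabeled for IBA1; confocal imaging, IBA1+ cells and plaques quantified per region; two-tailed independent t-test, n = 4–5 per group, mean ± SEM.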

[2] = target: Vascular endothelial growth factor receptor 2 (Homo sapiens, UniProt P35968); test: Inhibition of KDR (unknown origin)
Vascular endothelial growth factor receptor 2, sequence (P35968 whole entry, canonical isoform): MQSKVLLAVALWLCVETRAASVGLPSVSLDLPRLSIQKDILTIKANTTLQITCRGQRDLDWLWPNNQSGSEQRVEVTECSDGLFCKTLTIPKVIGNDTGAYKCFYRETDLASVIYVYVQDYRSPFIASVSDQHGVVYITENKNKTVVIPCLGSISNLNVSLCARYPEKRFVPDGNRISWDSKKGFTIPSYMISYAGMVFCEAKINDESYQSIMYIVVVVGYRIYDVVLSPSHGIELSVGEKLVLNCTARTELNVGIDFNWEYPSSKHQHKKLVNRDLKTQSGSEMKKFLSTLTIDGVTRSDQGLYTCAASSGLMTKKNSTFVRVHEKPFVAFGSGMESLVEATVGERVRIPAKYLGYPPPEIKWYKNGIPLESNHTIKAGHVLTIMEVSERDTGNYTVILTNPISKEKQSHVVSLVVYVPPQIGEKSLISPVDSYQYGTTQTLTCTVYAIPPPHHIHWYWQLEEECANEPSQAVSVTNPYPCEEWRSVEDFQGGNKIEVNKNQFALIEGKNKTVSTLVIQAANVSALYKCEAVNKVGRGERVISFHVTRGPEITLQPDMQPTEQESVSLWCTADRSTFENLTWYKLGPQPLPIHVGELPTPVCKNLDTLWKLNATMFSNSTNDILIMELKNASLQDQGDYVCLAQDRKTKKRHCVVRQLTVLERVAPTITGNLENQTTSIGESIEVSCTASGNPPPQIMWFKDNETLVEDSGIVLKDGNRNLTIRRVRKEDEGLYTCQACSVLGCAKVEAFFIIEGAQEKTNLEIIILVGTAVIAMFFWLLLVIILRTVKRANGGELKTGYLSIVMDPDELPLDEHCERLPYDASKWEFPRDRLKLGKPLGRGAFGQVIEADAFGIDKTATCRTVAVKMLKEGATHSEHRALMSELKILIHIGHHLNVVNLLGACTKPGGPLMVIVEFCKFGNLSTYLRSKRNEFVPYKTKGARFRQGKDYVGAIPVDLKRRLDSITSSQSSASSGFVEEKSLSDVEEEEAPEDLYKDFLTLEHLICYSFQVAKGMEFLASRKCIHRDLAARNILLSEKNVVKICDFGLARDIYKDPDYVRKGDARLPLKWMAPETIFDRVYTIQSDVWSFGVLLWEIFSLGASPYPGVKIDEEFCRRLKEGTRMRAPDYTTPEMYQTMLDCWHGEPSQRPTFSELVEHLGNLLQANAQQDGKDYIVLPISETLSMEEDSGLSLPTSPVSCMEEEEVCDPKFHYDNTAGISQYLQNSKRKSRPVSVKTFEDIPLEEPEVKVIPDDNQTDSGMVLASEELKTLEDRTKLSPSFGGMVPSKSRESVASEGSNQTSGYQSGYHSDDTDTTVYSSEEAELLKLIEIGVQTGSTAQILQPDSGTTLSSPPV

[3] = target: Casein kinase I isoform delta (Homo sapiens, UniProt P48730); test: Inhibition of CSNK1D (unknown origin)
[4] = target: G protein-coupled receptor kinase 6 (Homo sapiens, UniProt P43250); test: Inhibition of GRK6 (unknown origin)
G protein-coupled receptor kinase 6, sequence (P43250 whole entry): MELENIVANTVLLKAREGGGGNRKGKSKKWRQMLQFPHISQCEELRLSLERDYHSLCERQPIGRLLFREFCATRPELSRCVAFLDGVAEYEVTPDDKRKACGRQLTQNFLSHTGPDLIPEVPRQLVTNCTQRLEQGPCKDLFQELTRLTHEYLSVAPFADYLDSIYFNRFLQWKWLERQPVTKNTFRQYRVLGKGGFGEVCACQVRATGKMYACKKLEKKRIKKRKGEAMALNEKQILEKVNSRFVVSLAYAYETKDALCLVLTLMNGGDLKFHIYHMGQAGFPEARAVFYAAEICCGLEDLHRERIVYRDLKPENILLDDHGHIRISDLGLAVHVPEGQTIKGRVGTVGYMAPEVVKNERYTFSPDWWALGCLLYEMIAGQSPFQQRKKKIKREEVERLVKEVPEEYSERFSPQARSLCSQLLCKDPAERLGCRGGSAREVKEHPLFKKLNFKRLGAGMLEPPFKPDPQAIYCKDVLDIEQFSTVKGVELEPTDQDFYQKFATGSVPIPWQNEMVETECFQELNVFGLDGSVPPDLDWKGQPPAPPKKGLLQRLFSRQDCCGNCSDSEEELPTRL

[5] = target: Tyrosine-protein kinase JAK2 (Homo sapiens, UniProt O60674); test: Inhibition of JAK2 (unknown origin)
[6] = target: Leukocyte tyrosine kinase receptor (Homo sapiens, UniProt P29376); test: Inhibition of LTK (unknown origin)
[7] = target: Tyrosine-protein kinase Lyn (Homo sapiens, UniProt P07948); test: Inhibition of LYN_A (unknown origin)
[8] = target: Mitogen-activated protein kinase kinase kinase kinase 4 (Homo sapiens, UniProt O95819); test: Inhibition of MAP4K4 (unknown origin)
Mitogen-activated protein kinase kinase kinase kinase 4, sequence (O95819 whole entry): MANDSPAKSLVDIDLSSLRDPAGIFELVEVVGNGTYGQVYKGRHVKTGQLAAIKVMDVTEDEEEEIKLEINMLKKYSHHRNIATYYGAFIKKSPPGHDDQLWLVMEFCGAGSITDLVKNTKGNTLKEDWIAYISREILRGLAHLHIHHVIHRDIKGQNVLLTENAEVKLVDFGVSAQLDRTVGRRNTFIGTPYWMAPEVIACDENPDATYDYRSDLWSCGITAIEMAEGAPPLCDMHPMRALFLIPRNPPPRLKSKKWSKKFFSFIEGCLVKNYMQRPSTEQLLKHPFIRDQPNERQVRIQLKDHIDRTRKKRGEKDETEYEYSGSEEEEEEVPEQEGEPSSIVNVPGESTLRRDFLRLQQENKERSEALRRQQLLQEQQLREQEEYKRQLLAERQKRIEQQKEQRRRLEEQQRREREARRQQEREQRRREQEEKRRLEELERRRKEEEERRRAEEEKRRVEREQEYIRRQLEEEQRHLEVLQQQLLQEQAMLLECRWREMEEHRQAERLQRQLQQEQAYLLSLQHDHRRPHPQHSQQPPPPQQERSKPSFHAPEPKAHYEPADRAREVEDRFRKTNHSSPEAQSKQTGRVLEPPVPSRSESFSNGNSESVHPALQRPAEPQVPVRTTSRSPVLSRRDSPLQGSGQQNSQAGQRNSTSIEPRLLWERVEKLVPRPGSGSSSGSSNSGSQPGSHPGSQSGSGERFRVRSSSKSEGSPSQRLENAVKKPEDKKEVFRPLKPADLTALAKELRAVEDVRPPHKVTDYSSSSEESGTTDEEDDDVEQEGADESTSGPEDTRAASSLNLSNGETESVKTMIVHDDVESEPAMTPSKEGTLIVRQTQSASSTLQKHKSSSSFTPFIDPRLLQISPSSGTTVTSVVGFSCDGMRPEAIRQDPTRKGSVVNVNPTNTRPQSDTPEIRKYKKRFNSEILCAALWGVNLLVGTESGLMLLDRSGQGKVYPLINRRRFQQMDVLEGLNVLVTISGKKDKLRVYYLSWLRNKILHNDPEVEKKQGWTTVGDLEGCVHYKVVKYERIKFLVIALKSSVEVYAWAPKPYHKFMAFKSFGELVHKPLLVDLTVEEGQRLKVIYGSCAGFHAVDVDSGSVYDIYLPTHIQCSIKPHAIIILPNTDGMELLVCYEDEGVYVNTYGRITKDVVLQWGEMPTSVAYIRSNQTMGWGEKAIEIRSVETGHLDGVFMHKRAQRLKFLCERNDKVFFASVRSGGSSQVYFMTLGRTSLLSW

[9] = target: Hepatocyte growth factor receptor (Homo sapiens, UniProt P08581); test: Inhibition of MET (unknown origin)
Misshapen-like kinase 1 = Misshapen-like kinase 1 (Homo sapiens, UniProt Q8N4C8); test: Inhibition of MINK1 (unknown origin)
Misshapen-like kinase 1, sequence (Q8N4C8 whole entry): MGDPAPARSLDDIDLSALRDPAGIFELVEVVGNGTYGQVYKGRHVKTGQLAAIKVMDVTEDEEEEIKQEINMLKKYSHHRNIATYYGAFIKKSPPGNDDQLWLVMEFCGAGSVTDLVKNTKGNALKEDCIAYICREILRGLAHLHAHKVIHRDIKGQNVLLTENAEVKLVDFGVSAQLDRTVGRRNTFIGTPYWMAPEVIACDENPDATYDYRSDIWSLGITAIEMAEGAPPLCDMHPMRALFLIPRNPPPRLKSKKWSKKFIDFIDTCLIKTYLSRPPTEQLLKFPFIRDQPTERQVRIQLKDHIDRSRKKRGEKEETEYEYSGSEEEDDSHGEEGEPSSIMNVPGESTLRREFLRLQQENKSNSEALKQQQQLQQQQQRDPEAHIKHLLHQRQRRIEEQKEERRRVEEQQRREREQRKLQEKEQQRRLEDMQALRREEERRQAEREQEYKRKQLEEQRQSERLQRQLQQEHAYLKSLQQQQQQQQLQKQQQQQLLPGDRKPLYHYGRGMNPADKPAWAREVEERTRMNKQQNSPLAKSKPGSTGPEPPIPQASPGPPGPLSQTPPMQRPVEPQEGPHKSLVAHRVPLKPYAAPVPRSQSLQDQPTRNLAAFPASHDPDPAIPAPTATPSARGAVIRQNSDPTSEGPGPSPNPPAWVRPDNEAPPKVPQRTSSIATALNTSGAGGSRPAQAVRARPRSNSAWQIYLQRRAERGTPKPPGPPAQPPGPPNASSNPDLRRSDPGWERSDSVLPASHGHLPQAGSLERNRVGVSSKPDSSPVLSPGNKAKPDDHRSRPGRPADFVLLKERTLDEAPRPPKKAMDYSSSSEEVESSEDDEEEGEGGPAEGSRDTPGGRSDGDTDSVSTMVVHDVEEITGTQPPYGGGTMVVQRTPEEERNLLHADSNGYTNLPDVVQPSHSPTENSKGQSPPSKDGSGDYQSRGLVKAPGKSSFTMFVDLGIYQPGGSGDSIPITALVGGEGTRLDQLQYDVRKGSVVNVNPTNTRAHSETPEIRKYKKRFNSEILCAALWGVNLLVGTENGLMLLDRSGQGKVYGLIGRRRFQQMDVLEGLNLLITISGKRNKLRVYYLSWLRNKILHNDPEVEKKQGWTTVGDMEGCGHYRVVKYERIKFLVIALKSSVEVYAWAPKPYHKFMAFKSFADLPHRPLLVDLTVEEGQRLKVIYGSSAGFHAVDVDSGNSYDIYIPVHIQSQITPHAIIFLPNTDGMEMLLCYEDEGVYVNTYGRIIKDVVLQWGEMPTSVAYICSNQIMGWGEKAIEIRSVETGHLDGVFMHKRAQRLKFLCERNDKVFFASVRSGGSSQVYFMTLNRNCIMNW

[10] = target: Serine/threonine-protein kinase pim-1 (Homo sapiens, UniProt P11309); test: Inhibition of PIM1 (unknown origin)
Serine/threonine-protein kinase pim-1, sequence (P11309 whole entry): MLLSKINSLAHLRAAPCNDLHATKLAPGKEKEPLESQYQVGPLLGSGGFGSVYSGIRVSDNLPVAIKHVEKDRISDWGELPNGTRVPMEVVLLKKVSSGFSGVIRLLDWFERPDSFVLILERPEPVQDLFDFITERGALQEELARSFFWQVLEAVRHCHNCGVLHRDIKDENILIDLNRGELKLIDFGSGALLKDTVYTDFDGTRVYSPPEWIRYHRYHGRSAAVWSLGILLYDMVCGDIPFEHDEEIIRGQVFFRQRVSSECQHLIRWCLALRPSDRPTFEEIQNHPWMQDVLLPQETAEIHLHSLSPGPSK

[11] = target: Proto-oncogene tyrosine-protein kinase receptor Ret (Homo sapiens, UniProt P07949); test: Inhibition of RET (unknown origin)
[12] = Volume of distribution at steady state in mouse at 1.92 mg/kg, iv administered as single dose; assay type: ADME, organism-based; conditions: in vivo, read-out: Vdss
[13] = Half-life in mouse at 1.92 mg/kg, iv administered as single dose; assay type: ADME, organism-based; conditions: in vivo
[14] = Half-life in monkey at 1.35 mg/kg, iv administered as single dose; assay type: ADME, organism-based, Macaca mulatta; conditions: rhesus monkey, in vivo
[15] = Cmax in mouse at 45 mg/kg, po administered as single dose via gavage; assay type: ADME, organism-based; conditions: in vivo
[16] = Oral bioavailability in mouse at 45 mg/kg administered as single via gavage; assay type: ADME, organism-based; conditions: in vivo
Mus musculus [17] = test: Effect on circulating leukocytes in wildtype mouse assessed as percentage of CD45+/PI- cells expressing CD11b at 1200 ppm administered as rodent chow for 10 to 24 weeks (reference value: 6.22 to 25.7 %); assay type: functional; conditions: route po, time 10-24 weeks
Mus musculus [18] = test: Antialzheimer activity in 5XFAD mouse assessed as time in platform zone at 1200 ppm administered as rodent chow for 10 to 24 weeks by Morris water maze test (reference value: 0 to 27 sec); assay type: functional; conditions: route po, time 10-24 weeks
How it was run: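 Morris water maze: a circular pool was filled with opaque water (white paint added), and mice were given four trials per acquisition day. Twenty-four hours after the last acquisition day, the platform was removed for a 60 s probe trial. Mice had been on 1200 ppm PLX5622 or control chow for 10 or 24 weeks from 1.5 months of age.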

Mus musculus [19] = test: Antialzheimer activity in 5XFAD mouse assessed as average speed at 1200 ppm administered as rodent chow for 10 to 24 weeks by Open field test (reference value: 0.024 to 0.076 meter/s); assay type: functional; conditions: route po, time 10-24 weeks
Mus musculus [20] = test: Antialzheimer activity in 5XFAD mouse assessed as time spent in center zone at 1200 ppm administered as rodent chow for 10 to 24 weeks by Open field test (reference value: 14.9 to 130.9 sec); assay type: functional; conditions: route po, time 10-24 weeks
[21] = Toxicity in wildtype mouse assessed as number of triads at 1200 ppm administered as rodent chow for 10 to 24 weeks by Y-maze test (reference value: 4 to 9); conditions: in vivo, po, time 10-24 weeks
Mus musculus [22] = test: Antialzheimer activity in 5XFAD mouse assessed as number of pyroglutamate-3-modified positive plaques per FOV in cortex at 1200 ppm administered as rodent chow starting from 1.5 months and measured after 7 months by Thio-S staining based confocal microscopic analysis (reference value: 14 to 34); assay type: functional; conditions: route po, time 5.5 months, 4015 h
[23] = Effect on Csf1r RPKM gene expression in wild type mouse cortex at 1200 ppm administered as rodent chow starting from 1.5 months and measured after 7 months by RNA-Seq analysis (reference value: 18.302 to 19.220 RPKM); assay type: functional; conditions: route po, time 5.5 months, 4015 h
[24] = Effect on Cx3cr1 gene expression in 5XFAD mouse cortex at 1200 ppm administered as rodent chow starting from 1.5 months and measured after 7 months by RNA-Seq analysis (reference value: 15.803 to 19.787); assay type: functional; conditions: route po, time 5.5 months, 4015 h
[25] = Effect on Hexb gene expression in wild type mouse cortex at 1200 ppm administered as rodent chow starting from 1.5 months and measured after 7 months by RNA-Seq analysis (reference value: 38.813 to 48.079); assay type: functional; conditions: route po, time 5.5 months, 4015 h
[26] = Effect on Ctsd gene expression in wild type mouse cortex at 1200 ppm administered as rodent chow starting from 1.5 months and measured after 7 months by RNA-Seq analysis (reference value: 110.927 to 117.612 RPKM); assay type: functional; conditions: route po, time 5.5 months, 4015 h
[27] = Effect on Itgax gene expression in wild type mouse cortex at 1200 ppm administered as rodent chow starting from 1.5 months and measured after 7 months by RNA-Seq analysis (reference value: 0.069 to 0.218 RPKM); assay type: functional; conditions: route po, time 5.5 months, 4015 h
[28] = Prevention of Nos1ap gene downregulation in 5XFAD mouse hippocampus assessed as percent change in Reads Per kilo base per Million mapped reads at 1200 ppm administered as rodent chow starting from 1.5 months and measured after 7 months by RNA-Seq analysis (reference value: 58.209 to 93.063 %); assay type: functional; conditions: route po, time 5.5 months, 4015 h
[29] = Prevention of Gls gene downregulation in 5XFAD mouse hippocampus assessed as percent change in Reads Per kilo base per Million mapped reads at 1200 ppm administered as rodent chow starting from 1.5 months and measured after 7 months by RNA-Seq analysis (reference value: 58.522 to 73.849 %); assay type: functional; conditions: route po, time 5.5 months, 4015 h
[30] = Prevention of Dusp5 gene downregulation in 5XFAD mouse hippocampus assessed as percent change in Reads Per kilo base per Million mapped reads at 1200 ppm administered as rodent chow starting from 1.5 months and measured after 7 months by RNA-Seq analysis (reference value: 41.082 to 74.744 %); assay type: functional; conditions: route po, time 5.5 months, 4015 h
Mus musculus [31] = test: Prevention of Itgam gene upregulation in 5XFAD mouse hippocampus at 1200 ppm administered as rodent chow starting from 1.5 months and measured after 7 months by Nanostring analysis; assay type: functional, tissue-based; conditions: route po, time 5.5 months
Mus musculus [32] = test: Prevention of Hgf gene downregulation in 5XFAD mouse hippocampus at 1200 ppm administered as rodent chow starting from 1.5 months and measured after 7 months by Nanostring analysis; assay type: functional, tissue-based; conditions: route po, time 5.5 months

SMILES: FC(F)(F)c1ccc(CNc2ccc(Cc3c[nH]c4ncc(Cl)cc34)cn2)cn1 [PEXIDARTINIB]
- Activity (Mus musculus [1]): 688.11 um3

SMILES: COc1ncc(F)cc1CNc1ccc(Cc2c[nH]c3ncc(C)cc23)c(F)n1 [PLX-5622]
- IC50 [2]: 1100 nM
- IC50 [3]: > 1000 nM
- IC50 [4]: > 1000 nM
- IC50 [5]: > 1000 nM
- IC50 [6]: > 1000 nM
- IC50 [7]: > 1000 nM
- IC50 [8]: > 1000 nM
- IC50 [9]: > 1000 nM
- IC50 (Misshapen-like kinase 1): > 1000 nM
- IC50 [10]: > 1000 nM
- IC50 [11]: > 1000 nM
- Vd [12]: 0.34 L/kg
- half-life [13]: 2.6 h
- half-life [14]: 2.2 h
- Cmax [15]: 26300 ng/mL
- bioavailability [16]: 59%
- Activity (Mus musculus [17]): 18.9%
- Time (Mus musculus [18]): 0 s
- Activity (Mus musculus [19]): 0.03 meter/s
- Time (Mus musculus [20]): 32.4 s
- Activity [21]: 3
- Activity (Mus musculus [22]): 0
- Activity [23]: 0.073 RPKM
- Activity [24]: 0.341 RPKM
- Activity [25]: 8.715 RPKM
- Activity [26]: 76.394 RPKM
- Activity [27]: 0 RPKM
- Activity [28]: 82.746%
- Activity [29]: 77.958%
- Activity [30]: 83.733%
- Activity (Mus musculus [31]): Active
- Activity (Mus musculus [32]): Active
